Assay in all cases: HIF reporter inhibition across pancreatic and renal lines – cell-based, luminescence, MIAPaCa-2, 786-0, panel, SAR follow-up (AID 652011)
One assay has as its system HIF2a PANC. The following applies: MIAPaCa-2/PANC HIF reporter, luciferase luminescence, desferoxamine, overnight. Put shortly: (§1)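 Reagent: Desferoxamine added before compound | Doses: Compounds from 10 mM and 0.3125 mM stocks, 1% DMSO final | Times: Overnight seeding and compound exposure, 37 °C, 5% CO2, 10-min detection | Measured by: One-Glo luciferase luminescence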

A further assay concerns HIF1a. The following applies: MIAPaCa-2/PANC HIF reporter, luciferase luminescence, desferoxamine, overnight. In a few lines: as §1
The target of assay [1] is Endothelial PAS domain-containing protein 1 (Homo sapiens) (UniProt Q99814). The following applies: MIAPaCa-2/PANC HIF reporter, luciferase luminescence, desferoxamine, overnight; HIF2a PANC cells; mean of runs. Put shortly:
as §1

The mark [2] stands for this setting: run 1, individual run IC50, panel line.
Setting [3] is: run 2, individual run IC50, panel line.

Data on 16 compounds can be found in PubChem BioAssay AID652011 (Sanford-Burnham Center for Chemical Genomics, 2013).

pIC50: −log10 of the molar value. The source made the active and inactive calls.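 The calls were made as follows: active = IC50 of 10 µM or lower on HIF-2a in both cell lines, but not on HIF-1a; inactive = the rest, including compounds also potent on HIF-1a.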

As usually defined, the pIC50 is the IC50 on a negative log10 scale, so that one unit is a factor of ten. By IC50 is commonly meant the concentration at which inhibition is half-maximal.

Sequence of Endothelial PAS domain-containing protein 1 (Homo sapiens) (Q99814 whole entry, looked up, the tested form may be a part): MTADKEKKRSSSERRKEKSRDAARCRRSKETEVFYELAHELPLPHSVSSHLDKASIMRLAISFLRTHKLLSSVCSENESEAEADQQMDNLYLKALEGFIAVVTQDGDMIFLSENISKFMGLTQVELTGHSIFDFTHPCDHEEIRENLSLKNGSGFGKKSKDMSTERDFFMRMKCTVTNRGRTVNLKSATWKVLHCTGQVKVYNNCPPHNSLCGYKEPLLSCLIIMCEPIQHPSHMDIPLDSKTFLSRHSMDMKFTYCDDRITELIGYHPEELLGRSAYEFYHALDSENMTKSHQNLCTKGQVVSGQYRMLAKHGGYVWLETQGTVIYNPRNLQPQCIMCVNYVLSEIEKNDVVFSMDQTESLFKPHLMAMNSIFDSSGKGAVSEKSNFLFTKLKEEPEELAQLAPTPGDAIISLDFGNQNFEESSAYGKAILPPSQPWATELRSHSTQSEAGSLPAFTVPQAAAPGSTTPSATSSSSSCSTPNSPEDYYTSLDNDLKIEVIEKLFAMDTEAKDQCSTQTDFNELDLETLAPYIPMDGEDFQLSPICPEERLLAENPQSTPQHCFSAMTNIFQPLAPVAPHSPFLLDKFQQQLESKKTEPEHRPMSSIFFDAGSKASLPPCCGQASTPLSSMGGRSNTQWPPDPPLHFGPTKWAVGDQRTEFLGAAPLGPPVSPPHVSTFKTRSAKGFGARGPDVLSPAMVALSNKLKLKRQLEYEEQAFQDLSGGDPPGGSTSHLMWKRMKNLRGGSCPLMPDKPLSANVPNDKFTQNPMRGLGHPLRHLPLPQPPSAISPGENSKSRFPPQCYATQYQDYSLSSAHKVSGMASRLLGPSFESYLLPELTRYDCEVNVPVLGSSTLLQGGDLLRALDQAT

Turning to `CCC(C)NC(=O)CCc1nc(-c2ccc(C(C)(C)C)cc2)no1` (stereo not given), the pIC50 in the assay on HIF2a PANC (setting [2]), in the assay with HIF2a PANC (setting [3]), with HIF1a (setting [2]) and with HIF1a (setting [3]) was less than 4.00 in each case. Besides, the IC50 in assay [1] is > 99 µM (inactive).
With `CCCCc1ccc(-c2noc(CCC(=O)NC3CC3)n2)cc1`, the negative-log IC50 (pIC50) in the assay with HIF2a PANC (setting [2]) was less than 4.00; in the assay on HIF2a PANC (setting [3]) it was greater than 6.72; in the assay on HIF1a (setting [2]), less than 4.00; in the assay with HIF1a (setting [3]), less than 4.00. Also, in assay [1], the IC50 result was “inactive”.
Consider `CNC(=O)CCc1nc(-c2ccc(C(C)C)cc2)no1`, for which the pIC50 with HIF2a PANC (setting [2]) is greater than 6.72; in the assay on HIF2a PANC (setting [3]) it was greater than 6.72; in the assay with HIF1a (setting [2]), less than 4.00; in the assay on HIF1a (setting [3]), less than 4.00; in assay [1] it was greater than 6.72.
Consider `CC(C)(C)NC(=O)CCc1nc(-c2ccccc2)no1`, for which the pIC50 in the assay on HIF2a PANC (setting [2]), with HIF2a PANC (setting [3]), in the assay on HIF1a (setting [2]) and in the assay on HIF1a (setting [3]) was less than 4.00 throughout. Besides, the IC50 in assay [1] is > 99 µM (inactive).
For `CCN(CC)C(=O)CCc1nc(-c2ccc(C(C)(C)C)cc2)no1`, the pIC50 in the assay with HIF2a PANC (setting [2]), with HIF2a PANC (setting [3]), in the assay with HIF1a (setting [2]) and with HIF1a (setting [3]) was less than 4.00 throughout. Moreover, in assay [1], the IC50 is > 99 µM (inactive).
Regarding `O=C(CCc1nc(-c2ccccc2)no1)NC1CC1`, the pIC50 in the assay with HIF2a PANC (setting [2]), in the assay on HIF2a PANC (setting [3]), with HIF1a (setting [2]) and with HIF1a (setting [3]) was less than 4.00 each time. In addition, the IC50 in assay [1] is > 99 µM (inactive).
Take `CNC(=O)CCc1nc(-c2ccc(C(C)(C)C)cc2)no1`: the pIC50 in the assay on HIF2a PANC (setting [2]) was greater than 6.72; in the assay with HIF2a PANC (setting [3]), less than 4.00; in the assay with HIF1a (setting [2]) it was less than 4.00; in the assay with HIF1a (setting [3]), less than 4.00. In addition, the IC50 result in assay [1] was “inactive”.
Consider `CC(C)c1ccc(-c2noc(CCC(=O)NC3CC3)n2)cc1`, for which the pIC50 in the assay with HIF2a PANC (setting [2]), in the assay on HIF2a PANC (setting [3]), in the assay with HIF1a (setting [2]) and with HIF1a (setting [3]) was less than 4.00 throughout. Besides, the IC50 in assay [1] is > 99 µM (inactive).
As to `CC(C)(C)NC(=O)CCc1nc(-c2ccc(C(C)(C)C)cc2)no1`, the pIC50 is greater than 6.72 with HIF2a PANC (setting [2]); 6.24 with HIF2a PANC (setting [3]); less than 4.00 with HIF1a (setting [2]); less than 4.00 in the assay on HIF1a (setting [3]); 6.24 in assay [1].
Regarding `CCNC(=O)CCc1nc(-c2ccccc2Cl)no1`, the pIC50 in the assay with HIF2a PANC (setting [2]), with HIF2a PANC (setting [3]), in the assay on HIF1a (setting [2]) and with HIF1a (setting [3]) was less than 4.00 each time. Besides, the IC50 in assay [1] is > 99 µM (inactive).
Consider `CNC(=O)CCc1nc(-c2ccc(F)cc2)no1`, for which the pIC50 with HIF2a PANC (setting [2]), in the assay with HIF2a PANC (setting [3]), in the assay with HIF1a (setting [2]) and with HIF1a (setting [3]) was less than 4.00 in each case. The IC50 in assay [1] was > 99 µM (inactive).
As to `CC(C)(C)c1ccc(-c2noc(CCC(=O)NC3CC3)n2)cc1`, the pIC50 in the assay with HIF2a PANC (setting [2]) is greater than 5.00; in the assay on HIF2a PANC (setting [3]), greater than 6.72; in the assay on HIF1a (setting [2]), less than 4.00; with HIF1a (setting [3]), less than 4.00; in assay [1] it was greater than 6.72.
As for `CC(C)NC(=O)CCc1nc(-c2ccc(C(C)(C)C)cc2)no1`, the pIC50 in the assay on HIF2a PANC (setting [2]) is greater than 5.00; with HIF2a PANC (setting [3]), greater than 6.72; in the assay on HIF1a (setting [2]), less than 4.00; in the assay on HIF1a (setting [3]) it was less than 4.00; in assay [1] it was greater than 6.72.
In the case of `C=CCNC(=O)CCc1nc(-c2ccc(C(C)(C)C)cc2)no1`, the pIC50 is greater than 5.00 in the assay with HIF2a PANC (setting [2]); greater than 6.72 with HIF2a PANC (setting [3]); less than 4.00 in the assay with HIF1a (setting [2]); less than 4.00 in the assay with HIF1a (setting [3]); greater than 6.72 in assay [1].
For `CC(C)(C)c1ccc(-c2noc(CCC(=O)N3CCOCC3)n2)cc1`, the pIC50 with HIF2a PANC (setting [2]), in the assay with HIF2a PANC (setting [3]), in the assay on HIF1a (setting [2]) and in the assay with HIF1a (setting [3]) was less than 4.00 each time. For the same compound, the IC50 in assay [1] was > 99 µM (inactive).
`CN(C)C(=O)CCc1nc(-c2ccc(C(C)(C)C)cc2)no1`: the pIC50 in the assay on HIF2a PANC (setting [2]), in the assay on HIF2a PANC (setting [3]), with HIF1a (setting [2]) and in the assay with HIF1a (setting [3]) was less than 4.00 each time. The IC50 in assay [1] is > 99 µM (inactive).
